Experimental data as given in ChEMBL document CHEMBL1145399, “Design, synthesis, and pharmacology of novel 7-substituted 3,4-dihydro-2H-1,2,4-benzothiadiazine 1,1-dioxides as positive allosteric modulators of AMPA receptors” (J Med Chem, 2007).

Columns and labels:
[1] = tested on: Oocyte; experiment: Activity at Wistar rat cortex AMPA receptor expressed in Xenopus laevis oocytes assessed as 2-fold increase of (S)-AMPA-induced current; type: cell-based
In short: (§1)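 Two-electrode voltage clamp on Xenopus oocytes injected with rat cortex poly(A+) mRNA. Current is evoked by (S)-AMPA at 10 µM with drug co-applied. Compounds alone were checked on the holding current. Mean ± SEM, n ≥ 2–3.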

[2] = tested on: Oocyte; experiment: Activity at Wistar rat cortex AMPA receptor expressed in Xenopus laevis oocytes assessed as 5-fold increase of (S)-AMPA-induced current; type: cell-based; in short: as §1
[3] = Activity at Wistar rat cortex AMPA receptor expressed in Xenopus laevis oocytes assessed as effect on (S)-AMPA-induced current; type: cell-based; details: Oocyte; in short: as §1
[4] = tested on: Oocyte; experiment: Activity at Wistar rat cortex AMPA receptor expressed in Xenopus laevis oocytes assessed as maximum increase of (S)-AMPA-induced current; type: cell-based; in short: as §1
[5] = tested on: Hippocampus; experiment: Increase in (S)-AMPA-stimulated [3H]noradrenaline release in Wistar rat hippocampus at 30 uM relative to control; type: functional
In short: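 Rat hippocampal slices preloaded with [³H]-noradrenaline. Release is stimulated by (S)-AMPA, with drug at 30 µM. Drug alone was compared with basal DMSO control release. Result is the % increase in AMPA-evoked release.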

## NS(=O)(=O)c1cc2c(cc1Cl)NC(C1CC3C=CC1C3)NS2(=O)=O (centres undefined) [CYCLOTHIAZIDE]
[1]
  Activity: 1.6 µM
[2]
  Activity: 9.8 µM
[3]
  EC50: 7.1 µM
[4]
  Activity: 844%
[5]
  Activity: 73%

## CN1CNS(=O)(=O)c2cc(Cl)ccc21
[1]
  Activity: 6 µM
[2]
  Activity: 18 µM
[4]
  Activity: 1740%

## CN1CNS(=O)(=O)c2ccccc21
[1]
  Activity: 22 µM
[2]
  Activity: 46 µM
[4]
  Activity: > 1900%

## CCN1CNS(=O)(=O)c2cc(Br)ccc21
[1]
  Activity: 29 µM
[2]
  Activity: 78 µM
[4]
  Activity: > 1100%

## CN1CNS(=O)(=O)c2cc(N)ccc21
[1]
  Activity: > 300 µM
[2]
  Activity: > 300 µM

## CCN1CNS(=O)(=O)c2cc(NC(C)=O)ccc21
[1]
  Activity: > 300 µM
[2]
  Activity: > 300 µM

## CN1CN(C)S(=O)(=O)c2cc(Cl)ccc21
[1]
  Activity: 7 µM
[2]
  Activity: 17 µM
[4]
  Activity: > 1900%

## CCN1CNS(=O)(=O)c2cc(OC)ccc21
[1]
  Activity: 68 µM
[2]
  Activity: 190 µM
[4]
  Activity: > 600%

## O=S1(=O)N[C@H]2CCCN2c2ccccc21
[1]
  Activity: 24.6 µM
[2]
  Activity: 78.2 µM
[3]
  EC50: 130 µM
[4]
  Activity: 1260%
[5]
  Activity: 0%

## CN1CN(C)S(=O)(=O)c2ccccc21
[1]
  Activity: 37 µM
[2]
  Activity: 127 µM
[4]
  Activity: > 1700%

## CCN1CNS(=O)(=O)c2cc(N)ccc21
[1]
  Activity: > 300 µM
[2]
  Activity: > 300 µM

## CCN1CNS(=O)(=O)c2ccccc21
[1]
  Activity: 14 µM
[2]
  Activity: 38 µM
[4]
  Activity: > 1800%

## CN1CNS(=O)(=O)c2cc([N+](=O)[O-])ccc21
[1]
  Activity: 11 µM
[2]
  Activity: 26 µM
[4]
  Activity: > 1400%

## CCN1CNS(=O)(=O)c2cc(C(=O)O)ccc21
[1]
  Activity: > 100 µM
[2]
  Activity: > 100 µM

## CC1Nc2ccc(Cl)cc2S(=O)(=O)N1 (centres undefined)
[1]
  Activity: 134 µM
[2]
  Activity: 509 µM
[4]
  Activity: > 700%

## CCN1CNS(=O)(=O)c2cc(C(=O)OC)ccc21
[1]
  Activity: > 100 µM
[2]
  Activity: > 100 µM

## CCN1CNS(=O)(=O)c2cc(I)ccc21
[1]
  Activity: 95 µM
[4]
  Activity: > 400%

## Cc1ccc2c(c1)S(=O)(=O)N=CN2C
[1]
  Activity: 320 µM
[2]
  Activity: 650 µM
[4]
  Activity: > 600%

## CCN1CNS(=O)(=O)c2cc(C)ccc21
[1]
  Activity: 25 µM
[2]
  Activity: 95 µM
[4]
  Activity: > 1300%

## CN1C=NS(=O)(=O)c2cc(Cl)ccc21
[1]
  Activity: > 1000 µM
[2]
  Activity: > 1000 µM

## CN1C=NS(=O)(=O)c2ccccc21
[1]
  Activity: 450 µM
[2]
  Activity: > 1000 µM

## CCN1C=NS(=O)(=O)c2cc(C)ccc21
[1]
  Activity: 300 µM
[2]
  Activity: > 1000 µM
[4]
  Activity: > 300%

## CCN1C=NS(=O)(=O)c2cc(Cl)ccc21
[1]
  Activity: 400 µM
[2]
  Activity: > 1000 µM
[4]
  Activity: > 400%

## Cc1ccc2c(c1)S(=O)(=O)NCN2C
[1]
  Activity: 21 µM
[2]
  Activity: 47 µM
[4]
  Activity: > 3000%

## CCN1CNS(=O)(=O)c2cc(C(=O)Oc3ccccc3)ccc21
[1]
  Activity: 32 µM
[2]
  Activity: 180 µM
[4]
  Activity: > 600%

## CCN1CN(C)S(=O)(=O)c2cc(Cl)ccc21
[1]
  Activity: 21 µM
[2]
  Activity: 64 µM
[4]
  Activity: > 1100%

## CCN1CNS(=O)(=O)c2cc(C(F)(F)F)ccc21
[1]
  Activity: > 300 µM
[2]
  Activity: > 300 µM

## CCN1CNS(=O)(=O)c2cc([N+](=O)[O-])ccc21
[1]
  Activity: 16 µM
[2]
  Activity: 45 µM
[4]
  Activity: > 1000%
